Laboratory results taken from ChEMBL document CHEMBL5032501, “Total Synthesis and Antimalarial Activity of 2-(p-Hydroxybenzyl)-prodigiosins, Isoheptylprodigiosin, and Geometric Isomers of Tambjamine MYP1 Isolated from Marine Bacteria” (J Med Chem, 2021).

test system: not listed separately; assay: Toxicity in CF-1 mouse infected with blood stage Plasmodium yoelii assessed as reduction in body weight at 5 to 25 mg/kg, po administered once daily for 4 days and measured for 28 days; assay type: organism-based; settings: in vivo, 96 h, dose 5-25 mg/kg, time 4 day
Outline: (§1)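 CF1 mice infected with P. yoelii and given oral doses of 5 or 25 mg/kg in PEG-400 once daily for 4 days. Checked daily for mortality, morbidity and signs of toxicity. Body weight, grooming, posture and locomotion monitored over the study, to day 28. Compared with the vehicle control group.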

For CCCCCCCc1cc(/C=C2\N=C(c3ccc(Cc4ccc(O)cc4)[nH]3)C=C2OC)[nH]c1C.Cl, the Activity was “Non-Toxic”.
In the case of C=CCCCCCCCCc1ccc(C2=N/C(=C\NCCC=C)C(OC)=C2)[nH]1.Cl, the Activity is reported as “Non-Toxic”.
For CCCCc1cc(/C=C2\N=C(c3ccc(Cc4ccc(O)cc4)[nH]3)C=C2OC)[nH]c1C.Cl, the Activity was “Non-Toxic”.
In the case of CCCCCCc1cc(/C=C2\N=C(c3ccc(Cc4ccc(O)cc4)[nH]3)C=C2OC)[nH]c1C.Cl, the Activity is reported as “Non-Toxic”.
For CCCCCc1cc(/C=C2\N=C(c3ccc(Cc4ccc(O)cc4)[nH]3)C=C2OC)[nH]c1C.Cl, the Activity was “Non-Toxic”.

test system: not listed separately; assay: Toxicity in CF-1 mouse infected with blood stage Plasmodium yoelii assessed as behavioral changes at 5 to 25 mg/kg, po administered once daily for 4 days and measured for 28 days; assay type: organism-based; settings: in vivo, 96 h, dose 5-25 mg/kg, time 4 day; outline: as §1

For CCCCCCCc1cc(/C=C2\N=C(c3ccc(Cc4ccc(O)cc4)[nH]3)C=C2OC)[nH]c1C.Cl, the Activity was “Non-Toxic”.
For C=CCCCCCCCCc1ccc(C2=N/C(=C\NCCC=C)C(OC)=C2)[nH]1.Cl, the Activity was “Non-Toxic”.
In the case of CCCCc1cc(/C=C2\N=C(c3ccc(Cc4ccc(O)cc4)[nH]3)C=C2OC)[nH]c1C.Cl, the Activity is reported as “Non-Toxic”.
In the case of CCCCCCc1cc(/C=C2\N=C(c3ccc(Cc4ccc(O)cc4)[nH]3)C=C2OC)[nH]c1C.Cl, the Activity is reported as “Non-Toxic”.
For CCCCCc1cc(/C=C2\N=C(c3ccc(Cc4ccc(O)cc4)[nH]3)C=C2OC)[nH]c1C.Cl, the Activity was “Non-Toxic”.

test system: not listed separately; assay: Therapeutic index, ratio of IC50 for cytotoxicity against human HepG2 cells to IC50 for antiplasmodial activity against asexual blood stage of chloroquine-sensitive Plasmodium falciparum D6 infected in human erythrocytes; settings: not given

First: CCCCCCCc1cc(/C=C2\N=C(c3ccc(Cc4ccc(O)cc4)[nH]3)C=C2OC)[nH]c1C.Cl
Second: CCCCCCc1cc(/C=C2\N=C(c3ccc(Cc4ccc(O)cc4)[nH]3)C=C2OC)[nH]c1C.Cl
The selectivity ratio of the first is lower: 192 for the first, 1100 for the second.

First: C=CCCCCCCCCc1ccc(C2=N/C(=C\NCCC=C)C(OC)=C2)[nH]1.Cl
Second: CCCCCc1cc(/C=C2\N=C(c3ccc(Cc4ccc(O)cc4)[nH]3)C=C2OC)[nH]c1C.Cl
The selectivity ratio of the first is lower: 180 for the first, 439 for the second.

With CCCCc1cc(/C=C2\N=C(c3ccc(Cc4ccc(O)cc4)[nH]3)C=C2OC)[nH]c1C.Cl the selectivity ratio was 740.

test system: Plasmodium falciparum; assay: Antiplasmodial activity against asexual blood stage of multidrug-resistant Plasmodium falciparum Dd2 infected in human erythrocytes assessed as reduction in parasite growth incubated for 72 hrs by SYBR green 1 staining based assay; assay type: functional, organism-based; settings: Dd2, Erythrocyte
Outline: (§2)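 P. falciparum grown in human erythrocytes at 2% hematocrit in RPMI 1640 with 0.5% Albumax II, hypoxanthine and gentamicin. Assay run at 0.2% parasitemia, 2% hematocrit, triplicate, 72 h at 37 °C under low oxygen. Starting range 2.5–2500 nM, adjusted as needed. SYBR Green I lysis buffer added for 1 h in the dark, fluorescence read at ex 497/em 520 nm. IC50 by nonlinear regression against drug-free controls.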

Compared with CCCCCCCc1cc(/C=C2\N=C(c3ccc(Cc4ccc(O)cc4)[nH]3)C=C2OC)[nH]c1C.Cl, CCCCCCc1cc(/C=C2\N=C(c3ccc(Cc4ccc(O)cc4)[nH]3)C=C2OC)[nH]c1C.Cl is 4.9-fold lower in IC50: 54 nM for the first, 11 nM for the second. The second is the more potent here.

Compared with C=CCCCCCCCCc1ccc(C2=N/C(=C\NCCC=C)C(OC)=C2)[nH]1.Cl, CCCCCc1cc(/C=C2\N=C(c3ccc(Cc4ccc(O)cc4)[nH]3)C=C2OC)[nH]c1C.Cl is 4.3-fold higher in IC50: 6.5 nM for the first, 28 nM for the second.

Molecule CCCCc1cc(/C=C2\N=C(c3ccc(Cc4ccc(O)cc4)[nH]3)C=C2OC)[nH]c1C.Cl has an IC50 of 12 nM.

test system: Plasmodium yoelii; assay: Antimalarial activity against blood stage Plasmodium yoelii infected in CF1 mouse assessed as reduction in parasitemia at 25 mg/kg, po administered once daily for 4 days and measured on day 5 by Giemsa staining based microscopic analysis relative to control; assay type: functional; design: scale not given: the % may be the effect or the level left; settings: time 4 day
Outline: (§3)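 Female CF1 mice, 7–8 weeks old, about 30 g, n = 4 per group. Infected iv with 2.5 × 104 P. yoelii (Kenya strain) parasitized erythrocytes from a donor mouse. Dosed orally in PEG-400, 5 or 25 mg/kg once daily for 4 days, starting the day after inoculation. Giemsa-stained tail-vein blood films read the day after the last dose, then weekly to day 28. Parasitemia taken relative to vehicle controls.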

First: CCCCCCCc1cc(/C=C2\N=C(c3ccc(Cc4ccc(O)cc4)[nH]3)C=C2OC)[nH]c1C.Cl
Second: CCCCCCc1cc(/C=C2\N=C(c3ccc(Cc4ccc(O)cc4)[nH]3)C=C2OC)[nH]c1C.Cl
The Activity of the first is higher: 37% for the first, 9% for the second.

Going from C=CCCCCCCCCc1ccc(C2=N/C(=C\NCCC=C)C(OC)=C2)[nH]1.Cl to CCCCCc1cc(/C=C2\N=C(c3ccc(Cc4ccc(O)cc4)[nH]3)C=C2OC)[nH]c1C.Cl, the Activity falls from 42% to 0%.

Compared with CCCCc1cc(/C=C2\N=C(c3ccc(Cc4ccc(O)cc4)[nH]3)C=C2OC)[nH]c1C.Cl, CCN(CC)CCCC(C)Nc1ccnc2cc(Cl)ccc12 (stereo not drawn) [CHLOROQUINE] is higher in Activity: 6% for the first, 100% for the second.

test system: Plasmodium falciparum; assay: Antiplasmodial activity against asexual blood stage of multidrug-resistant Plasmodium falciparum 7G8 infected in human erythrocytes assessed as reduction in parasite growth incubated for 72 hrs by SYBR green 1 staining based assay; assay type: functional, organism-based; settings: 7G8, Erythrocyte; outline: as §2

Going from CCCCCCCc1cc(/C=C2\N=C(c3ccc(Cc4ccc(O)cc4)[nH]3)C=C2OC)[nH]c1C.Cl to CCCCCCc1cc(/C=C2\N=C(c3ccc(Cc4ccc(O)cc4)[nH]3)C=C2OC)[nH]c1C.Cl, the IC50 falls from 44 nM to 13 nM (3.4-fold).

First: CCCCc1cc(/C=C2\N=C(c3ccc(Cc4ccc(O)cc4)[nH]3)C=C2OC)[nH]c1C.Cl
Second: CCCCCc1cc(/C=C2\N=C(c3ccc(Cc4ccc(O)cc4)[nH]3)C=C2OC)[nH]c1C.Cl
The IC50 of the first is 1.7-fold lower: 16 nM for the first, 27 nM for the second.

For O=C1C(O)=C([C@H]2CC[C@H](c3ccc(Cl)cc3)CC2)C(=O)c2ccccc21 [ATOVAQUONE], the IC50 was 0.2 nM.

test system: Plasmodium yoelii; assay: Antimalarial activity against blood stage Plasmodium yoelii infected in CF1 mouse assessed as reduction in parasitemia at 5 mg/kg, po administered once daily for 4 days and measured on day 5 by Giemsa staining based microscopic analysis relative to control; assay type: functional; design: scale not given: the % may be the effect or the level left; settings: time 4 day; outline: as §3

Going from CCCCCCCc1cc(/C=C2\N=C(c3ccc(Cc4ccc(O)cc4)[nH]3)C=C2OC)[nH]c1C.Cl to CCCCCCc1cc(/C=C2\N=C(c3ccc(Cc4ccc(O)cc4)[nH]3)C=C2OC)[nH]c1C.Cl, the Activity falls from 25% to 0%.

C=CCCCCCCCCc1ccc(C2=N/C(=C\NCCC=C)C(OC)=C2)[nH]1.Cl and CCCCCc1cc(/C=C2\N=C(c3ccc(Cc4ccc(O)cc4)[nH]3)C=C2OC)[nH]c1C.Cl are the same in Activity: 0% for the first, 0% for the second.

Going from CCCCc1cc(/C=C2\N=C(c3ccc(Cc4ccc(O)cc4)[nH]3)C=C2OC)[nH]c1C.Cl to CCN(CC)CCCC(C)Nc1ccnc2cc(Cl)ccc12 (stereo not drawn) [CHLOROQUINE], the Activity rises from 0% to 100%.

test system: Plasmodium falciparum; assay: Antiplasmodial activity against asexual stage of chloroquine-sensitive Plasmodium falciparum D6 infected in human erythrocytes assessed as reduction in parasite growth incubated for 72 hrs by SYBR green 1 staining based assay; assay type: functional, organism-based; settings: D6, Erythrocyte; outline: as §2

Going from CCCCCCCc1cc(/C=C2\N=C(c3ccc(Cc4ccc(O)cc4)[nH]3)C=C2OC)[nH]c1C.Cl to CCCCCCc1cc(/C=C2\N=C(c3ccc(Cc4ccc(O)cc4)[nH]3)C=C2OC)[nH]c1C.Cl, the IC50 falls from 48 nM to 9 nM (5.3-fold). The second is the more potent here.

Going from C=CCCCCCCCCc1ccc(C2=N/C(=C\NCCC=C)C(OC)=C2)[nH]1.Cl to CCCCCc1cc(/C=C2\N=C(c3ccc(Cc4ccc(O)cc4)[nH]3)C=C2OC)[nH]c1C.Cl, the IC50 rises from 8.9 nM to 16 nM (1.8-fold).

Going from CCCCc1cc(/C=C2\N=C(c3ccc(Cc4ccc(O)cc4)[nH]3)C=C2OC)[nH]c1C.Cl to O=C1C(O)=C([C@H]2CC[C@H](c3ccc(Cl)cc3)CC2)C(=O)c2ccccc21 [ATOVAQUONE], the IC50 falls from 12 nM to 0.1 nM (120-fold). The second is the more potent here.

test system: HepG2; assay: Cytotoxicity against human HepG2 cells assessed as reduction in cell viability measured for 48 hrs by MTT assay; assay type: cell-based; settings: HepG2, 48 h

CCCCCCCc1cc(/C=C2\N=C(c3ccc(Cc4ccc(O)cc4)[nH]3)C=C2OC)[nH]c1C.Cl and CCCCCCc1cc(/C=C2\N=C(c3ccc(Cc4ccc(O)cc4)[nH]3)C=C2OC)[nH]c1C.Cl are within 1.5-fold of each other in IC50: 9240 nM for the first, 9930 nM for the second.

Compared with C=CCCCCCCCCc1ccc(C2=N/C(=C\NCCC=C)C(OC)=C2)[nH]1.Cl, CCCCCc1cc(/C=C2\N=C(c3ccc(Cc4ccc(O)cc4)[nH]3)C=C2OC)[nH]c1C.Cl is 4.4-fold higher in IC50: 1600 nM for the first, 7020 nM for the second.

In the case of CCCCc1cc(/C=C2\N=C(c3ccc(Cc4ccc(O)cc4)[nH]3)C=C2OC)[nH]c1C.Cl, the IC50 is reported as 8880 nM.

test system: Plasmodium falciparum; assay: Antiplasmodial activity against asexual blood stage of multidrug-resistant Plasmodium falciparum TM90C2B infected in human erythrocytes assessed as reduction in parasite growth incubated for 72 hrs by SYBR green 1 staining based assay; assay type: functional, organism-based; settings: Erythrocyte

Compared with CCCCCCCc1cc(/C=C2\N=C(c3ccc(Cc4ccc(O)cc4)[nH]3)C=C2OC)[nH]c1C.Cl, CCCCCCc1cc(/C=C2\N=C(c3ccc(Cc4ccc(O)cc4)[nH]3)C=C2OC)[nH]c1C.Cl is 3.3-fold lower in IC50: 40 nM for the first, 12 nM for the second. The second is the more potent here.

First: C=CCCCCCCCCc1ccc(C2=N/C(=C\NCCC=C)C(OC)=C2)[nH]1.Cl
Second: CCCCCc1cc(/C=C2\N=C(c3ccc(Cc4ccc(O)cc4)[nH]3)C=C2OC)[nH]c1C.Cl
The IC50 of the first is 11-fold lower: 2.6 nM for the first, 29 nM for the second.

For CCCCc1cc(/C=C2\N=C(c3ccc(Cc4ccc(O)cc4)[nH]3)C=C2OC)[nH]c1C.Cl, the IC50 was 17 nM.
